Here are results for 19 compounds from ChEMBL document CHEMBL1926667, “The synthesis of 2-nitroaryl-1,2,3,4-tetrahydroisoquinolines, nitro-substituted 5,6-dihydrobenzimidazo[2,1-a]isoquinoline N-oxides and related heterocycles as potential bioreducible substrates for the enzymes NAD(P)H: quinone oxidoreductase 1 and E. coli nitroreductase” (Bioorg Med Chem Lett, 2011).

Series [1] is described as follows: Solubility of the compound at 100 uM in sodium phosphate buffer with 10% DMSO and 500 uM NADH at pH 7. Format: physicochemical. The note with it: pH 7, 100 µM.
The test system of series [2] is Escherichia coli. Nature of the series: Activation of Escherichia coli nitroreductase assessed as specific activity per mg of protein at 50 uM by measuring decrease in substrate concentration by HPLC analysis relative to CB-1954. In short, it runs like this:
(§1)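 Used for poorly soluble substrates: 50 µM compound in buffer (10 mM phosphate, pH 7) with 10% DMSO, incubated with human NQO1 or E. coli NR at 37 °C. Substrate disappearance was monitored over time. Rates assume a 50 µM starting concentration and no DMSO effect on the enzyme. Relative activity is compared with CB-1954.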

For series [3], the system named is Escherichia coli. Put plainly: Activation of Escherichia coli nitroreductase assessed as specific activity per mg of protein at 50 uM by measuring decrease in substrate concentration by HPLC analysis. In short, it runs like this: as §1
The target of series [4] is NAD(P)H dehydrogenase [quinone] 1 (Homo sapiens) (UniProt P15559). Nature of the series: Activation of human NQO1 assessed as specific activity per mg of protein at 50 uM by measuring decrease in substrate concentration by HPLC analysis. The gist of the method:
as §1

Series [5] has the same target. Nature of the series: Activation of human NQO1 assessed as specific activity per mg of protein at 50 uM by measuring decrease in substrate concentration by HPLC analysis relative to CB-1954. In short, it runs like this: as §1
For series [6] the target is unchanged. Nature of the series: Activation of human NQO1 assessed as decrease in substrate concentration at 100 uM by HPLC analysis relative to CB-1954. The gist of the method:
(§2)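 Reduction by human NQO1 or E. coli NR followed by the disappearance of substrate over time; specific activity is the rate of substrate reduction at 37 °C. Relative activity is the specific activity compared with CB-1954.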

Series [7] has as its system Escherichia coli. Put plainly: Activation of Escherichia coli nitroreductase assessed as specific activity per mg of protein at 100 uM by measuring decrease in substrate concentration by HPLC analysis. In short, it runs like this:
as §2

The target in series [8] is NAD(P)H dehydrogenase [quinone] 1 (Homo sapiens) (UniProt P15559). Nature of the series: Activation of human NQO1 assessed as specific activity per mg of protein at 100 uM by measuring decrease in substrate concentration by HPLC analysis. The gist of the method:
as §2

The subject of series [9] is Escherichia coli. Nature of the series: Activation of Escherichia coli nitroreductase assessed as decrease in substrate concentration at 100 uM by HPLC analysis relative to CB-1954. The gist of the method:
as §2

Series [10] relates to Escherichia coli. Nature of the series: Activation of Escherichia coli nitroreductase assessed as decrease in NADH concentration at 100 uM relative to CB-1954. In short, it runs like this: (§3)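 Human NQO1 or E. coli NR reduction followed by the fall in NADH concentration over time; specific activity is the rate of reduction per enzyme at 37 °C. Relative values are the specific activity compared with CB-1954.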

The subject of series [11] is Escherichia coli. Nature of the series: Activation of Escherichia coli nitroreductase assessed as specific activity per mg of protein at 100 uM by measuring decrease in NADH concentration. The gist of the method: as §3
Series [12] is described as follows: Solubility of the compound in 10 mM phosphate buffer with 10% DMSO at pH 7. Format: physicochemical.

NAD(P)H dehydrogenase [quinone] 1 (Homo sapiens), sequence (P15559 whole entry): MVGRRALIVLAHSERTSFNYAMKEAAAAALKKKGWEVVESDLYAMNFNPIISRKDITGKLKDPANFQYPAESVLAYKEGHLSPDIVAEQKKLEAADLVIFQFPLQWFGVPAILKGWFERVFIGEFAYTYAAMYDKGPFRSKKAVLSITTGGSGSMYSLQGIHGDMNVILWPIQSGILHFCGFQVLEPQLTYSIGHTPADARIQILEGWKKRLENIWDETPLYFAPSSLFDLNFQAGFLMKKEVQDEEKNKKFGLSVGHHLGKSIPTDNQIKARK

With `O=[N+]([O-])c1ccc2c(c1)CN(c1c([N+](=O)[O-])cc([N+](=O)[O-])cc1C(F)(F)F)CC2`, the solubility result in series [1] was “Insoluble”. In addition, the figures for the fold change (FC) (with Escherichia coli [2]; in series [5]) were 1.3 and 12.3, respectively. Moreover, the Activity in the series with Escherichia coli [3] was 2.39 µmol/min; in [4], 0.076 µmol/min.
In the case of `O=[N+]([O-])c1cc([N+](=O)[O-])c(N2CCc3ccccc3C2)c(C(F)(F)F)c1`, the fold change (FC) in series [6] turned out to be 17.7; with Escherichia coli [9] it was 22.3. Also, the Activity in the series on Escherichia coli [7] was determined as 41.5 µmol/min; in series [8], 0.11 µmol/min.
As for `O=[N+]([O-])c1cnc2c(c1)[n+]([O-])c1n2CCc2ccccc2-1`, the fold change (FC) was 27.4 in series [6] and 29 in the series with Escherichia coli [9]. For the same compound, the Activity with Escherichia coli [7] was found to be 54 µmol/min; in series [8], 0.17 µmol/min.
Taken in the same sequence, the figures for `NC(=O)c1cc2c(cc1[N+](=O)[O-])[n+]([O-])c1n2CCc2ccccc2-1` were under 0.16, under 0.001, under 0.001 µmol/min and under 0.001 µmol/min.
For the compound `NC(=O)c1cc([N+](=O)[O-])cc2c1n1c([n+]2[O-])-c2ccccc2CC1`, the fold change (FC) is under 0.16 in series [6] and 0.9 in the series on Escherichia coli [10]. Also, the Activity was under 0.001 µmol/min in series [8] and 1.62 µmol/min with Escherichia coli [11].
As to `O=C(O)c1cc([N+](=O)[O-])cc([N+](=O)[O-])c1N1CCc2ccccc2C1`, the fold change (FC) in series [6] was determined as 1.8; in the series with Escherichia coli [9], 2.3. Also, the figures for the Activity (in the series on Escherichia coli [7]; in [8]) were 4.22 µmol/min and 0.011 µmol/min, respectively.
`O=[N+]([O-])c1ccc2c(c1)[n+]([O-])c1n2CCc2c-1cccc2[N+](=O)[O-]`: the fold change (FC) in series [6] was under 0.16; with Escherichia coli [10] it was 0.8. The Activity in series [8] is under 0.001 µmol/min; in the series with Escherichia coli [11], 1.51 µmol/min.
With `O=[N+]([O-])c1cnc(N2CCc3ccccc3C2)c([N+](=O)[O-])c1`, the fold change (FC) worked out at 2.1 in series [6] and 0.8 in the series with Escherichia coli [9]. In addition, the figures for the Activity (in the series on Escherichia coli [7]; in [8]) were 1.49 µmol/min and 0.013 µmol/min, respectively.
Taken in the same sequence, the figures for `O=C(O)c1cc([N+](=O)[O-])c(N2CCc3ccccc3C2)c([N+](=O)[O-])c1` were under 0.16, 0.01, 0.02 µmol/min and under 0.001 µmol/min.
Regarding `O=[N+]([O-])c1ccc2c(c1)-c1n(c3ccc([N+](=O)[O-])cc3[n+]1[O-])CC2`, the fold change (FC) in [6] is under 0.16; in the series on Escherichia coli [10], 0.6. The Activity in series [8] was under 0.001 µmol/min; in the series with Escherichia coli [11] it was 1.3 µmol/min.
For `NC(=O)c1cc([N+](=O)[O-])cc([N+](=O)[O-])c1N1CCc2ccccc2C1`, the figures for the fold change (FC) (in [6]; in the series with Escherichia coli [10]) were 8.6 and 1.5, respectively. Besides, the Activity in series [8] amounted to 0.053 µmol/min; in the series with Escherichia coli [11] it was 2.82 µmol/min.
Consider `NC(=O)c1cc2c(cc1[N+](=O)[O-])[n+]([O-])c1n2CCc2c-1cccc2[N+](=O)[O-]`, for which the fold change (FC) in [6] is under 0.16; in the series on Escherichia coli [9], under 0.001. Also, the Activity (with Escherichia coli [7]; in [8]) was under 0.001 µmol/min each time.
With `O=[N+]([O-])c1cc(C(F)(F)F)c2c(c1)[n+]([O-])c1n2CCc2c-1cccc2[N+](=O)[O-]`, the results for the fold change (FC) (in series [6]; with Escherichia coli [9]) were under 0.16 and under 0.001, respectively. Moreover, the Activity (in the series on Escherichia coli [7]; in [8]) was under 0.001 µmol/min in each case.
`NC(=O)c1cc(N2CC2)c([N+](=O)[O-])cc1[N+](=O)[O-]`: the Activity in the series with Escherichia coli [7] was 1.86 µmol/min. In addition, the Activity (10'-3umol/min) in [8] is 6.2.
Consider `NC(=O)c1cc(N2CCc3ccccc3C2)c([N+](=O)[O-])cc1[N+](=O)[O-]`, for which the figures for the fold change (FC) (in series [6]; in the series with Escherichia coli [9]) were 6.8 and 2.4, respectively. The Activity with Escherichia coli [7] is 4.4 µmol/min; in [8], 0.042 µmol/min.
Taken in the same sequence, the figures for `O=[N+]([O-])c1ccc(N2CCc3ccccc3C2)c([N+](=O)[O-])c1` were under 0.16, 0.2, 0.44 µmol/min and under 0.001 µmol/min.
Take `O=[N+]([O-])c1cc([N+](=O)[O-])c(N2CCc3c(cccc3[N+](=O)[O-])C2)c(C(F)(F)F)c1`: the solubility entry in [12] is recorded as “Insoluble”.
As to `NC(=O)c1cc([N+](=O)[O-])c(N2CCc3ccccc3C2)c([N+](=O)[O-])c1`, the results for the fold change (FC) (in [6]; in the series with Escherichia coli [9]) were under 0.16 and under 0.001, respectively. Also, the Activity (in the series with Escherichia coli [7]; in series [8]) was under 0.001 µmol/min each time.
Regarding `O=[N+]([O-])c1ccc2c(c1)[n+]([O-])c1n2CCc2ccccc2-1`, the fold change (FC) in series [6] was found to be 2.6; in the series with Escherichia coli [9] it was 0.3. In addition, the Activity with Escherichia coli [7] came out at 0.5 µmol/min; in [8], 0.016 µmol/min.
